{
  "source": "ChEMBL document CHEMBL1250436",
  "about": "“Evaluation of N-substitution in 6,7-benzomorphan compounds” (Bioorg Med Chem, 2010)",
  "key": {"[1]": {"molecular_target": "Delta-type opioid receptor (Rattus norvegicus, UniProt P33533)", "sequence (P33533 whole entry)": "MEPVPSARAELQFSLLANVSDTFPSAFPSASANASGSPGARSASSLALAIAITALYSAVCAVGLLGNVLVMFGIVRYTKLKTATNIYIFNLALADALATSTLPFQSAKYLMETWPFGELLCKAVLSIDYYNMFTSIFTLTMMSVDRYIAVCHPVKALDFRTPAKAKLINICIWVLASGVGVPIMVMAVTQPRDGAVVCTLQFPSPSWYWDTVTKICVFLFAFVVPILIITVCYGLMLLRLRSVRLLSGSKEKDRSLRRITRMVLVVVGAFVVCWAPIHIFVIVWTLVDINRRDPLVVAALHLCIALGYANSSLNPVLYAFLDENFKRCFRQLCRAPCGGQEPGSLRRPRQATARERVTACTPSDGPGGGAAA", "test": "Displacement of [3H]DPDPE from Sprague-Dawley rat delta opioid receptor by liquid scintillation counting"}, "[2]": {"molecular_target": "Kappa-type opioid receptor (Cavia porcellus, UniProt P41144)", "sequence (P41144 whole entry)": "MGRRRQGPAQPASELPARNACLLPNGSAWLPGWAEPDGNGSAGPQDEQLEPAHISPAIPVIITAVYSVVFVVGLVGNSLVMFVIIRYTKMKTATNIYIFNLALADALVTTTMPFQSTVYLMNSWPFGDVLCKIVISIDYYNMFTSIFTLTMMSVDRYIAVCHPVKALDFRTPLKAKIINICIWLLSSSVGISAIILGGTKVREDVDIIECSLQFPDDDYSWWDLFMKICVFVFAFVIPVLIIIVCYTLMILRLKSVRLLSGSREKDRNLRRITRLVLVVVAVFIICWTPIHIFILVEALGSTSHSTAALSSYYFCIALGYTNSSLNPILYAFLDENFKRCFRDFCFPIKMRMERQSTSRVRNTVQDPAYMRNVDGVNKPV", "test": "Displacement of [3H]U69593 from […] kappa opioid receptor in guinea pig cerebella by liquid scintillation counting"}, "Mu-type opioid receptor [3]": {"molecular_target": "Mu-type opioid receptor (Rattus norvegicus, UniProt P33535)", "sequence (P33535 whole entry)": "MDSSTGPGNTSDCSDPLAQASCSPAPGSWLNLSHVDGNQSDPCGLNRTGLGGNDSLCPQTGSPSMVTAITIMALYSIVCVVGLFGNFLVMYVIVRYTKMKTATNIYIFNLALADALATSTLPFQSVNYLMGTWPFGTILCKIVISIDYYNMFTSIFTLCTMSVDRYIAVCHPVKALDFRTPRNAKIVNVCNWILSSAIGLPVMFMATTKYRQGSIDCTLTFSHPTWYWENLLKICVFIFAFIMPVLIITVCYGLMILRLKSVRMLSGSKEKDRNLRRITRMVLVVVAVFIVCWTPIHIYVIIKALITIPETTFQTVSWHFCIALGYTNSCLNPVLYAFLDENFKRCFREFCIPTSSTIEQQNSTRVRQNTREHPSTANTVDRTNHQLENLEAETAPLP", "test": "Displacement of [3H]DAMGO from Sprague-Dawley rat mu opioid receptor by liquid scintillation counting"}, "[4]": {"test": "Selectivity ratio of Ki for kappa opioid receptor in guinea pig cerebella to Ki for mu opioid receptor in Sprague-Dawley rat brain"}, "Rattus norvegicus [5]": {"organism": "Rattus norvegicus", "test": "Selectivity ratio of Ki for delta opioid receptor in Sprague-Dawley rat brain to Ki for mu opioid receptor in Sprague-Dawley rat brain"}, "Rattus norvegicus [6]": {"system": "Rattus norvegicus", "test": "Antinociceptive activity in sc dosed Sprague-Dawley rat assessed as thermal-stimulus-induced tail flick latency after 100 mins", "format": "functional", "procedure,_shortened": "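Male Sprague–Dawley rats (180–200 g) habituated the day before. Radiant-heat IR on lower third of tail. Basal latency 3–4 s, mean of three readings 5 min apart. Cut-off 10 s. Compound given sc, and latencies read at 20, 40, 60, 80 and 100 min. Blinded. ED50 from linear regression of dose–effect, with 95% confidence limits.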"}, "Mu-type opioid receptor [7]": {"molecular_target": "T1, Mu-type opioid receptor (Homo sapiens, UniProt P35372)", "T1 sequence (P35372 whole entry)": "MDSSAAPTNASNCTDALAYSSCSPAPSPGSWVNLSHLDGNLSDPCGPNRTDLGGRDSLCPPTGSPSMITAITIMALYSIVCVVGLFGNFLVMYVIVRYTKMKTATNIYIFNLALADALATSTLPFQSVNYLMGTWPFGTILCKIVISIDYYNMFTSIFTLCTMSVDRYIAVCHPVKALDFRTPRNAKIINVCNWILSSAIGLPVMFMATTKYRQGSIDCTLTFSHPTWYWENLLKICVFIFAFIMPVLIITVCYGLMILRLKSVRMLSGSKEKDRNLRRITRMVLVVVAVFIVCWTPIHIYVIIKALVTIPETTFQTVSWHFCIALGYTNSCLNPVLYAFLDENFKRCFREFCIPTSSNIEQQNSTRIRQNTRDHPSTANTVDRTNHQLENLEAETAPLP", "test": "Agonist activity at mu opioid expressed in HEK293 cells assessed as inhibition of forskolin-stimulated cAMP accumulation", "format": "functional, cell-based"}, "[8]": {"molecular_target": "T2, Delta-type opioid receptor (Homo sapiens, UniProt P41143)", "T2 sequence (P41143 whole entry)": "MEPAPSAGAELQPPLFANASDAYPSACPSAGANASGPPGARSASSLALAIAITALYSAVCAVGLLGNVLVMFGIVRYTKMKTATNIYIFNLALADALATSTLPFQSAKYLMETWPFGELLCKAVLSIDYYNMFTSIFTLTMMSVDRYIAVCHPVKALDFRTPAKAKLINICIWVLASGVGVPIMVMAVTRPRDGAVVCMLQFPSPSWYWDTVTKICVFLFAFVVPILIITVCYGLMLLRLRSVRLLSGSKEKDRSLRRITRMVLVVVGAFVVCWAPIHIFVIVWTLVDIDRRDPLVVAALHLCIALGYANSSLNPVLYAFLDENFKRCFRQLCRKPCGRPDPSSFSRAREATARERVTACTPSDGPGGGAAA", "test": "Agonist activity at delta opioid expressed in HEK293 cells assessed as inhibition of forskolin-stimulated cAMP accumulation", "format": "functional, cell-based"}, "Mu-type opioid receptor [9]": {"molecular_target": "T1, Mu-type opioid receptor", "test": "Agonist activity at mu opioid expressed in HEK293 cells assessed as inhibition of forskolin-stimulated cAMP accumulation at 1 pM to 10 uM relative to control", "format": "functional, cell-based"}, "[10]": {"molecular_target": "T2, Delta-type opioid receptor", "test": "Agonist activity at delta opioid expressed in HEK293 cells assessed as inhibition of forskolin-stimulated cAMP accumulation at 1 pM to 10 uM relative to control", "format": "functional, cell-based"}},
  "data": [
    {"smiles": "C[C@@H](NC(=O)[C@@H](N)Cc1ccc(O)cc1)C(=O)NCC(=O)N(C)[C@@H](Cc1ccccc1)C(=O)NCCO", "note": "[DAMGO]", "values": [
      {"measurement": "Ki", "setting": "[1]", "value": 2.67, "unit": "µM"},
      {"measurement": "Ki", "setting": "[2]", "value": "> 5000", "unit": "nM"}
    ]},
    {"smiles": "C[C@H]1CN(CC(=O)NC2CCCCC2)[C@@H]2Cc3ccc(O)cc3[C@]1(C)C2", "values": [
      {"measurement": "Ki", "setting": "Mu-type opioid receptor [3]", "value": 2930, "unit": "nM"},
      {"measurement": "Ki", "setting": "[1]", "value": "> 5", "unit": "µM"},
      {"measurement": "Ki", "setting": "[2]", "value": 612, "unit": "nM"},
      {"measurement": "Ratio Ki", "setting": "[4]", "value": 0.2},
      {"measurement": "Ratio Ki", "setting": "Rattus norvegicus [5]", "value": "> 1.7"}
    ]},
    {"smiles": "CCN(C(=O)CCN1C[C@H](C)[C@@]2(C)C[C@H]1Cc1ccc(O)cc12)c1ccccc1", "values": [
      {"measurement": "Ki", "setting": "Mu-type opioid receptor [3]", "value": 136, "unit": "nM"},
      {"measurement": "Ki", "setting": "[1]", "value": "> 5", "unit": "µM"},
      {"measurement": "Ki", "setting": "[2]", "value": 70, "unit": "nM"},
      {"measurement": "Ratio Ki", "setting": "[4]", "value": 0.51},
      {"measurement": "Ratio Ki", "setting": "Rattus norvegicus [5]", "value": "> 36.7"}
    ]},
    {"smiles": "C[C@H]1CN(CCC(=O)NC(C)(C)C)[C@@H]2Cc3ccc(O)cc3[C@]1(C)C2", "values": [
      {"measurement": "Ki", "setting": "Mu-type opioid receptor [3]", "value": 372, "unit": "nM"},
      {"measurement": "Ki", "setting": "[1]", "value": "> 5", "unit": "µM"},
      {"measurement": "Ki", "setting": "[2]", "value": 422, "unit": "nM"},
      {"measurement": "Ratio Ki", "setting": "[4]", "value": 1.1},
      {"measurement": "Ratio Ki", "setting": "Rattus norvegicus [5]", "value": "> 13.4"}
    ]},
    {"smiles": "C[C@H]1CN(CCC(=O)NC2CCCCC2)[C@@H]2Cc3ccc(O)cc3[C@]1(C)C2", "values": [
      {"measurement": "Ki", "setting": "Mu-type opioid receptor [3]", "value": 56, "unit": "nM"},
      {"measurement": "Ki", "setting": "[1]", "value": "> 5", "unit": "µM"},
      {"measurement": "Ki", "setting": "[2]", "value": 501, "unit": "nM"},
      {"measurement": "Ratio Ki", "setting": "[4]", "value": 8.9},
      {"measurement": "Ratio Ki", "setting": "Rattus norvegicus [5]", "value": "> 89.2"}
    ]},
    {"smiles": "C[C@H]1CN(CCC(=O)NCC2CCCCC2)[C@@H]2Cc3ccc(O)cc3[C@]1(C)C2", "values": [
      {"measurement": "Ki", "setting": "Mu-type opioid receptor [3]", "value": 107, "unit": "nM"},
      {"measurement": "Ki", "setting": "[1]", "value": "> 5", "unit": "µM"},
      {"measurement": "Ki", "setting": "[2]", "value": 134, "unit": "nM"},
      {"measurement": "Ratio Ki", "setting": "[4]", "value": 1.2},
      {"measurement": "Ratio Ki", "setting": "Rattus norvegicus [5]", "value": "> 46.7"}
    ]},
    {"smiles": "CN1CC[C@]23c4c5ccc(O)c4O[C@H]2[C@@H](O)C=C[C@H]3[C@H]1C5", "note": "[MORPHINE]", "values": [
      {"measurement": "ED50", "setting": "Rattus norvegicus [6]", "value": 2.7, "unit": "mg/kg"}
    ]},
    {"smiles": "C[C@H]1CN(CCC(=O)Nc2ccccc2)[C@@H]2Cc3ccc(O)cc3[C@]1(C)C2", "values": [
      {"measurement": "Ki", "setting": "Mu-type opioid receptor [3]", "value": 0.83, "unit": "nM"},
      {"measurement": "Ki", "setting": "[1]", "value": 0.0291, "unit": "µM"},
      {"measurement": "Ki", "setting": "[2]", "value": 110, "unit": "nM"},
      {"measurement": "Ratio Ki", "setting": "[4]", "value": 132},
      {"measurement": "Ratio Ki", "setting": "Rattus norvegicus [5]", "value": 33.8},
      {"measurement": "IC50", "setting": "Mu-type opioid receptor [7]", "value": 4.8, "unit": "nM"},
      {"measurement": "IC50", "setting": "[8]", "value": 12, "unit": "nM"},
      {"measurement": "Imax", "setting": "Mu-type opioid receptor [9]", "value": 73, "unit": "%"},
      {"measurement": "Imax", "setting": "[10]", "value": 83, "unit": "%"},
      {"measurement": "ED50", "setting": "Rattus norvegicus [6]", "value": 2.03, "unit": "mg/kg"}
    ]},
    {"smiles": "C[C@H]1CN(CC(=O)Nc2ccccc2)[C@@H]2Cc3ccc(O)cc3[C@]1(C)C2", "values": [
      {"measurement": "Ki", "setting": "Mu-type opioid receptor [3]", "value": 722, "unit": "nM"},
      {"measurement": "Ki", "setting": "[1]", "value": "> 5", "unit": "µM"},
      {"measurement": "Ki", "setting": "[2]", "value": "> 5000", "unit": "nM"},
      {"measurement": "Ratio Ki", "setting": "[4]", "value": "> 6.9"},
      {"measurement": "Ratio Ki", "setting": "Rattus norvegicus [5]", "value": "> 6.9"}
    ]},
    {"smiles": "C[C@H]1CN(CCC(=O)NCc2ccccc2)[C@@H]2Cc3ccc(O)cc3[C@]1(C)C2", "values": [
      {"measurement": "Ki", "setting": "Mu-type opioid receptor [3]", "value": 105, "unit": "nM"},
      {"measurement": "Ki", "setting": "[1]", "value": "> 5", "unit": "µM"},
      {"measurement": "Ki", "setting": "[2]", "value": 237, "unit": "nM"},
      {"measurement": "Ratio Ki", "setting": "[4]", "value": 2.2},
      {"measurement": "Ratio Ki", "setting": "Rattus norvegicus [5]", "value": "> 47.6"}
    ]},
    {"smiles": "C[C@H]1CN(CC(=O)N(C)c2ccccc2)[C@@H]2Cc3ccc(O)cc3[C@]1(C)C2", "values": [
      {"measurement": "Ki", "setting": "Mu-type opioid receptor [3]", "value": 1370, "unit": "nM"},
      {"measurement": "Ki", "setting": "[1]", "value": "> 5", "unit": "µM"},
      {"measurement": "Ki", "setting": "[2]", "value": 339, "unit": "nM"},
      {"measurement": "Ratio Ki", "setting": "[4]", "value": 0.24},
      {"measurement": "Ratio Ki", "setting": "Rattus norvegicus [5]", "value": "> 3.6"}
    ]},
    {"smiles": "CCN(C(=O)CN1C[C@H](C)[C@@]2(C)C[C@H]1Cc1ccc(O)cc12)c1ccccc1", "values": [
      {"measurement": "Ki", "setting": "Mu-type opioid receptor [3]", "value": 1120, "unit": "nM"},
      {"measurement": "Ki", "setting": "[1]", "value": "> 5", "unit": "µM"},
      {"measurement": "Ki", "setting": "[2]", "value": 335, "unit": "nM"},
      {"measurement": "Ratio Ki", "setting": "[4]", "value": 0.29},
      {"measurement": "Ratio Ki", "setting": "Rattus norvegicus [5]", "value": "> 4.4"}
    ]},
    {"smiles": "C[C@H]1CN(CCC(=O)N(C)c2ccccc2)[C@@H]2Cc3ccc(O)cc3[C@]1(C)C2", "values": [
      {"measurement": "Ki", "setting": "Mu-type opioid receptor [3]", "value": 65, "unit": "nM"},
      {"measurement": "Ki", "setting": "[1]", "value": "> 5", "unit": "µM"},
      {"measurement": "Ki", "setting": "[2]", "value": 261, "unit": "nM"},
      {"measurement": "Ratio Ki", "setting": "[4]", "value": 4},
      {"measurement": "Ratio Ki", "setting": "Rattus norvegicus [5]", "value": "> 76.9"}
    ]}
  ]
}
